The values that follow come from ChEMBL document CHEMBL3774321, “Systematic diversification of benzylidene heterocycles yields novel inhibitor scaffolds selective for Dyrk1A, Clk1 and CK2” (Eur J Med Chem, 2016).

The target in data set [1] is Dual specificity tyrosine-phosphorylation-regulated kinase 1B (Homo sapiens, UniProt Q9Y463). Put plainly: Inhibition of full length recombinant human GST-tagged DYRK1B expressed in insect cells using KKISGRLSPIMTEQ-NH2 as substrate incubated for 15 mins in presence of [gamma-32P]ATP.
The target in data set [2] is Protein kinase C beta type (Homo sapiens, UniProt P05771). Description: Inhibition of PKCbeta (unknown origin) incubated for 15 mins in presence of [gamma-32P]ATP. In a few lines: (§1)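 Purified recombinant kinase assayed with 100 μM ATP. Values averaged from at least two independent determinations.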
Data set [3] addresses Casein kinase II (Homo sapiens, UniProt P67870+P68400+P19784). Description: (§2) Inhibition of CK2 (unknown origin) using RRRDDDSDDD-NH2 as susbtrate incubated for 15 mins in presence of [gamma-32P]ATP. The data set is classed as protein-complex assay.
A short description of data set [4]: Dissociation constant, pKa of compound. It is filed as physicochemical.
In data set [5] the target is Dual specificity protein kinase CLK1 (Homo sapiens, UniProt P49759). Description: Inhibition of recombinant human GST-tagged CLK1 catalytic domain (129 to 484 residues) expressed in Escherichia coli using GRSRSRSRSRSRSRSR as substrate incubated for 15 mins in presence of [gamma-32P]ATP. The procedure, abridged:
(§3)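 Purified recombinant kinase with 100 µM ATP. IC50 values are averages of at least two independent determinations.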

Data set [6] addresses T1, Dual specificity tyrosine-phosphorylation-regulated kinase 2 (Homo sapiens, UniProt Q92630).
T1 sequence (Q92630 whole entry): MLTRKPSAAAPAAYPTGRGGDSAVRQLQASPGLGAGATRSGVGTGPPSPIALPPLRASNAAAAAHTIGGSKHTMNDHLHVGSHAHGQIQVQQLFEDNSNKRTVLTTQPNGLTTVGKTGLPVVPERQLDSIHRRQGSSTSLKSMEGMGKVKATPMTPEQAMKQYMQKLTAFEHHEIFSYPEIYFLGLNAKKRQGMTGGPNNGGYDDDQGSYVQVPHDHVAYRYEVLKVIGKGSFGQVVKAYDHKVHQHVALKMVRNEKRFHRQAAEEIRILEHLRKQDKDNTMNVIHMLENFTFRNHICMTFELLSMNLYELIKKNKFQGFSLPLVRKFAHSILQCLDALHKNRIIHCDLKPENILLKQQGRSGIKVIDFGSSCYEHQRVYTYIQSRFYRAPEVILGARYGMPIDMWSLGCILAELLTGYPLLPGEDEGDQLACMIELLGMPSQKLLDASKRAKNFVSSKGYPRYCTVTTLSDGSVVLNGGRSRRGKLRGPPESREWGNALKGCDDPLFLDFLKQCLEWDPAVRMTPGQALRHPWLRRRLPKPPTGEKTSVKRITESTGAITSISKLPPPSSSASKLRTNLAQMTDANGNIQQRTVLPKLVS
Put plainly: Inhibition of recombinant human N-terminal GST-tagged DYRK2 expressed in Escherichia coli BL21(DE3) cells using KKISGRLSPIMTEQ-NH2 as substrate incubated for 15 mins in presence of [gamma-32P]ATP. The procedure, abridged:
as §3

Data set [7] addresses T2, Dual specificity tyrosine-phosphorylation-regulated kinase 1A (Homo sapiens, UniProt Q13627). Description: Inhibition of recombinant human N-terminal His6-tagged DYRK1A catalytic domain expressed in Escherichia coli BL21(DE3) cells using KKISGRLSPIMTEQ-NH2 as substrate incubated for 15 mins in presence of [gamma-32P]ATP.
The target of data set [8] is Epidermal growth factor receptor (Homo sapiens, UniProt P00533). Description: Inhibition of EGFR (unknown origin) incubated for 15 mins in presence of [gamma-32P]ATP. The procedure, abridged:
as §1

The target in data set [9] is Casein kinase II (Homo sapiens, UniProt P19784+P67870+P68400). Described as §2. The data set is classed as protein-complex assay.
A short description of data set [10]: Growth inhibition of human U87MG cells after 4 days by MTT assay. The data set is classed as functional, cell-based, U-87MG ATCC. Conditions: U-87 MG, 96 h; call rule not given here.
The target of data set [11] is T2, Dual specificity tyrosine-phosphorylation-regulated kinase 1A. Description: Inhibition of tetracycline-inducible EGFP-DYRK1A (unknown origin) expressed in HEK293 cells coexpressing full length human EGFP-tau protein assessed as reduction in tau-Thr212 phosphorylation incubated overnight by immunoblotting assay. For orientation: A western blot detects proteins with antibodies after separation by electrophoresis.

Data set [12] is described as follows: Half life in rat plasma at 1 uM by LC-MS/MS analysis. The data set is classed as ADME, cell-free. In a few lines: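 Pooled heparinized rat plasma incubated with 1 μM compound at 37 °C, sampled at 0, 5, 15, 30, 60 and 120 min. Reaction stopped with 5 volumes cold acetonitrile containing internal standard. Remaining compound quantified by LC-MS/MS. Half-life given as mean of two experiments.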

Data set [13] concerns Plasma. Put plainly: Metabolic stability in rat plasma assessed as drug degradation at 1 uM after 120 mins by LC-MS/MS analysis. The data set is classed as ADME, cell-free. Conditions: 2 h. In a few lines:
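Compound (1 µM) in pooled heparinised rat plasma at 37 °C, sampled at 0, 5, 15, 30, 60 and 120 min. Reaction stopped with 5 volumes of cold acetonitrile containing internal standard. Remaining compound was measured by LC-MS/MS; means of two experiments.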

Some results are limits rather than exact numbers.

Sequence of Dual specificity tyrosine-phosphorylation-regulated kinase 1B (Q9Y463 whole entry): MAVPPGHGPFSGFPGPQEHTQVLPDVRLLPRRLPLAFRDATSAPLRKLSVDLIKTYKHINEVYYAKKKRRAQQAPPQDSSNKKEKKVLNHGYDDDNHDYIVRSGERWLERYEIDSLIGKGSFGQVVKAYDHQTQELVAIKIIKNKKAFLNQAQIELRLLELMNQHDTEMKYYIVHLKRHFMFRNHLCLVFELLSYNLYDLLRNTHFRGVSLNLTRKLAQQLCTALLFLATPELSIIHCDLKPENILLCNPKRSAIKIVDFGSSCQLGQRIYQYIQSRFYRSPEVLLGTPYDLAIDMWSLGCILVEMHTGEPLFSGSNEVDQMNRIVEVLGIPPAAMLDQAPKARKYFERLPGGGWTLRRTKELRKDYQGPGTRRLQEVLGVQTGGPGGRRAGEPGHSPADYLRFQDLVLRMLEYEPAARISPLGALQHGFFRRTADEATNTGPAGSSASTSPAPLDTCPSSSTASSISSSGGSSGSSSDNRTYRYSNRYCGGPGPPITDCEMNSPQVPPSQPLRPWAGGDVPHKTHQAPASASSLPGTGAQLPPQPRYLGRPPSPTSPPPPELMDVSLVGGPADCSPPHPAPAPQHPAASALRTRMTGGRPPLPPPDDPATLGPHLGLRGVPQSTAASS
Sequence of Protein kinase C beta type (P05771 whole entry): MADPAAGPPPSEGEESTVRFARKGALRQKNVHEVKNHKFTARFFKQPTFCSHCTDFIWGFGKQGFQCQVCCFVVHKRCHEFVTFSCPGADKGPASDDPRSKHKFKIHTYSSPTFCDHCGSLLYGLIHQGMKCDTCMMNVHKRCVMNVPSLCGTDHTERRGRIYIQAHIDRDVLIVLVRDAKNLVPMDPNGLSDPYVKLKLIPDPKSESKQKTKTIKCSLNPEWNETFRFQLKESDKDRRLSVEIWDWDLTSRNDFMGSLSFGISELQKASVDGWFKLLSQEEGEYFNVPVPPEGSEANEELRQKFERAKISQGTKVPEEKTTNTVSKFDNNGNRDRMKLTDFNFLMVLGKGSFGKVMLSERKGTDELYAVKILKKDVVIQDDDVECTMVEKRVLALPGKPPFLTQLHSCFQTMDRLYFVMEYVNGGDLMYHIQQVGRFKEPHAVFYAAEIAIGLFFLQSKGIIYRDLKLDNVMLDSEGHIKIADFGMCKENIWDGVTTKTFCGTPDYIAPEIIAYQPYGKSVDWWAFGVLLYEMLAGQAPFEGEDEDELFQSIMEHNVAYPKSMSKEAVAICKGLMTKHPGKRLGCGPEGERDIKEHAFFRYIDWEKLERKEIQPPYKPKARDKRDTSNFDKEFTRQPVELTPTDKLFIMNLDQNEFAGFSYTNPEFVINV
Sequence of Casein kinase II (Homo sapiens, UniProt P19784+P67870+P68400) (P67870 whole entry): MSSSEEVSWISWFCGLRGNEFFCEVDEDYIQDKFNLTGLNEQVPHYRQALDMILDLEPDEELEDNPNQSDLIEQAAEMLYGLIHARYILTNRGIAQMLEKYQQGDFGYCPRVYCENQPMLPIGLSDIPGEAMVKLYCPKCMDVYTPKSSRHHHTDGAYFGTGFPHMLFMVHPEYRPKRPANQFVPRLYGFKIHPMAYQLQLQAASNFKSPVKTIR
Sequence of Casein kinase II (Homo sapiens, UniProt P19784+P67870+P68400) (P68400 whole entry): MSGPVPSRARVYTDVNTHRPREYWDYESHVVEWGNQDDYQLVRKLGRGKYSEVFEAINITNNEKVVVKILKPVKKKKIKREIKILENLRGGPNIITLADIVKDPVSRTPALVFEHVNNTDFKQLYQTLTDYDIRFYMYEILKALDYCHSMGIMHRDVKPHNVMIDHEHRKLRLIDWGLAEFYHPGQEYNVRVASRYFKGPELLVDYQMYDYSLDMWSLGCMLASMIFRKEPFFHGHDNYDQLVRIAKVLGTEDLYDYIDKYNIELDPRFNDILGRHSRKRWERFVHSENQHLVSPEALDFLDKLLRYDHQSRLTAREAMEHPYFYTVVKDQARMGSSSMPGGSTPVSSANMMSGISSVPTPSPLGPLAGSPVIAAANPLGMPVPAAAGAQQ
Sequence of Casein kinase II (Homo sapiens, UniProt P19784+P67870+P68400) (P19784 whole entry): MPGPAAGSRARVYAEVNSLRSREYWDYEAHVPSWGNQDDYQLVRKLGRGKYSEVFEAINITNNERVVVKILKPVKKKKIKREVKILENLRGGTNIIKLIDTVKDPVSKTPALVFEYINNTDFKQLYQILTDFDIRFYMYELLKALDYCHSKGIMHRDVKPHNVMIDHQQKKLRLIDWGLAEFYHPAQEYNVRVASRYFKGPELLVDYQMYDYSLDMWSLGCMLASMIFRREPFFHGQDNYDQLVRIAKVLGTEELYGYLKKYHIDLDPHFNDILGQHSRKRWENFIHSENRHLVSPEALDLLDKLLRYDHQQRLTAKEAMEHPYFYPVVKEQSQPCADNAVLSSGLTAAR
Sequence of Epidermal growth factor receptor (P00533 whole entry): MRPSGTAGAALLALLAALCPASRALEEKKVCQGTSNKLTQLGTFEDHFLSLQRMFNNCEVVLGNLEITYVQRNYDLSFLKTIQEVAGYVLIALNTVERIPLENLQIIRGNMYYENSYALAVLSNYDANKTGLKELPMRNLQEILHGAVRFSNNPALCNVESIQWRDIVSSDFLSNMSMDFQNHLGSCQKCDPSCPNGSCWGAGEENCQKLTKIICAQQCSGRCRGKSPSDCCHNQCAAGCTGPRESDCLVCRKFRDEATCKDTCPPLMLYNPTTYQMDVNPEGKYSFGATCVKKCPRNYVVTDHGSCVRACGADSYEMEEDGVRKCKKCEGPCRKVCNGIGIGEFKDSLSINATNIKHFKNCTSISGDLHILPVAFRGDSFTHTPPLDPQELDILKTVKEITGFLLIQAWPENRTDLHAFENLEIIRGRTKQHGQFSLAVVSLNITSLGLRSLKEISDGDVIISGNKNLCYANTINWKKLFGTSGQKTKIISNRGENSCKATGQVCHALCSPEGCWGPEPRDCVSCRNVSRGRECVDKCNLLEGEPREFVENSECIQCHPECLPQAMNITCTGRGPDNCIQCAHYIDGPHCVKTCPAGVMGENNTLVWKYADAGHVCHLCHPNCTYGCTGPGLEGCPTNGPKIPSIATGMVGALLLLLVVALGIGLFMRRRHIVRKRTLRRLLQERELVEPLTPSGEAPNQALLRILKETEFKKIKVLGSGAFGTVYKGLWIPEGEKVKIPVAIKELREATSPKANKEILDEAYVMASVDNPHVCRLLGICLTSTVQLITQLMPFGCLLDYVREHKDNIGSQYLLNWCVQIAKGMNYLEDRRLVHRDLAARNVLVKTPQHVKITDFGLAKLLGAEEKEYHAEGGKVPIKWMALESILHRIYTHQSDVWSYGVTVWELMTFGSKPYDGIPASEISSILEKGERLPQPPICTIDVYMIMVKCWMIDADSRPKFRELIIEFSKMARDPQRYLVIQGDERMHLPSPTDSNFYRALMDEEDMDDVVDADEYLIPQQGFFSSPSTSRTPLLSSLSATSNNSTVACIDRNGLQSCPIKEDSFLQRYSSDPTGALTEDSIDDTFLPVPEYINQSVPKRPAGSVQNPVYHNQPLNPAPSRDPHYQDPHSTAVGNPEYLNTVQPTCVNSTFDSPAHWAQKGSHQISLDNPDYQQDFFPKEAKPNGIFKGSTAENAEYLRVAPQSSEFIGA
Sequence of Dual specificity protein kinase CLK1 (P49759 whole entry, the tested form may be a part): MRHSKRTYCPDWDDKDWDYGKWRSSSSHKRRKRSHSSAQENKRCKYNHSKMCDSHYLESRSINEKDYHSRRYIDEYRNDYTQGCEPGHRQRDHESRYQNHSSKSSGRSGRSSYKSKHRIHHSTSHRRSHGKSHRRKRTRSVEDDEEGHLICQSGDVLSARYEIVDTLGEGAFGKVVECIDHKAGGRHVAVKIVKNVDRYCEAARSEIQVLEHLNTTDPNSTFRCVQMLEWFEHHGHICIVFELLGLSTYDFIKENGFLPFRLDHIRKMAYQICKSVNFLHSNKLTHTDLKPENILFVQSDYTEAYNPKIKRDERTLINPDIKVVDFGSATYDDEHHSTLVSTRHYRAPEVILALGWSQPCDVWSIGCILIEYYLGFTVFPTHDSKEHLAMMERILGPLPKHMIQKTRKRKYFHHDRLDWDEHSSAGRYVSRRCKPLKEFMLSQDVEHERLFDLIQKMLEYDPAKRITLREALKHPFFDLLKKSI
Sequence of Casein kinase II (Homo sapiens, UniProt P67870+P68400+P19784) (P67870 whole entry): as the sequence (P67870 whole entry) above
Sequence of Casein kinase II (Homo sapiens, UniProt P67870+P68400+P19784) (P68400 whole entry): as the sequence (P68400 whole entry) above
Sequence of Casein kinase II (Homo sapiens, UniProt P67870+P68400+P19784) (P19784 whole entry): as the sequence (P19784 whole entry) above

The term IC50 denotes the concentration at which inhibition is half-maximal. In general, pKa refers to the negative logarithm of the acid dissociation constant. Higher therefore signals a weaker acid or stronger base. `COc1ccc(/C=C2\NC(=O)NC2=O)cc1`: the IC50 in [1] was over 10 µM; in [2] it was “Not Active”; in [3], “Not Active”; in data set [5] it was 10 µM; in data set [6] it was “Not Active”; in data set [7] it was 6.4 µM. In addition, the pKa in data set [4] amounted to 8.9.

As to `COc1ccc(/C=C2\CCOC2=O)cc1`, the IC50 was 3.8 µM in [1]; “Not Active” in data set [2]; “Not Active” in [3]; over 10 µM in [5]; “Not Active” in [8]; over 10 µM in data set [6] (read-out: IC50). In addition, the IC50 in [7] was found to be 1.81 µM.

Consider `O=C1OCC/C1=C\c1ccc2c(c1)OCO2`, for which the IC50 in data set [1] is 2.63 µM; in [2], “Not Active”; in data set [9], over 10 µM; in [5], over 10 µM; in data set [8] (read-out: IC50), over 10 µM; in [6] (read-out: IC50), 0.99 µM. The IC50 in data set [7] turned out to be 0.6 µM.

As for `O=C1OCC/C1=C\c1ccc2c(c1)OCCO2`, the IC50 in [1] was 4.29 µM; in data set [2], “Not Active”; in data set [9], over 10 µM; in data set [5], over 10 µM; in [8] (read-out: IC50), over 10 µM; in data set [6] (read-out: IC50), 2.04 µM. Besides, in [7], the IC50 came to 0.88 µM.

As for `COc1ccc(/C=C2\NC(=O)SC2=O)cc1`, the IC50 in data set [1] was 5.2 µM; in data set [2], “Not Active”; in data set [9], 0.17 µM; in data set [5], 3.6 µM; in data set [8] it was “Not Active”; in data set [6] (read-out: IC50), 9.2 µM. Moreover, the IC50 in [7] came to 1.3 µM.

Take `O=C1NC(=O)/C(=C/c2ccc3nccnc3c2)S1`: the concentration for half-maximal inhibition (IC50) in data set [1] was 0.08 µM; in data set [2], “Not Active”; in data set [10] it was 0.32 µM; in [9], 0.02 µM; in data set [5] it was 0.07 µM; in data set [8] (read-out: IC50), over 10 µM. Further, the IC50 was determined as 0.1 µM in data set [6] (read-out: IC50), 1.6 µM in [11] and 0.03 µM in [7].

What is called half-life is the time in which the quantity being followed falls by half. Low readings indicate fast loss, high ones slow loss. Take `CCOC(=O)[C@H](Cc1ccccc1)NC(C)=O`: the half-life at 1 µM in data set [12] was under 0.0833 h.

For `O=C1NC(=S)N/C1=C\c1ccc2ncsc2c1`, the half-inhibitory concentration (IC50) is 0.9 µM in data set [1]; over 10 µM in data set [2] (read-out: IC50); 2.4 µM in data set [9]; 0.02 µM in data set [5]; over 10 µM in [8] (read-out: IC50); 1.5 µM in data set [6] (read-out: IC50). Further, the IC50 in data set [7] is 0.7 µM.

Turning to `CC1C/C(=C\c2ccc3ncsc3c2)C(=O)O1` (stereo not drawn), the half-maximal inhibitory concentration (IC50) in data set [1] is 1.68 µM; in data set [2], “Not Active”; in [9] it was over 10 µM; in data set [5], 0.17 µM; in [8] (read-out: IC50), over 10 µM; in [6] (read-out: IC50), over 10 µM. Also, the IC50 in data set [7] was 1.08 µM.

Consider `COc1ccc(/C=C2/SC(=S)NC2=O)cc1`, for which the half-inhibitory concentration (IC50) is 1.5 µM in data set [1]; “Not Active” in data set [2]; 9.5 µM in data set [10]; 0.22 µM in data set [9]; 5.7 µM in data set [5]; “Not Active” in data set [8]. Further, the results for the half-maximal inhibitory concentration (IC50) in data set [6] (read-out: IC50) and in data set [7] were over 10 µM and 0.25 µM, respectively. Also, the pKa in data set [4] was found to be 5.8.

With `COc1ccc(/C=C2\CC(=O)NC2=O)cc1`, in [7], the IC50 is over 10 µM.

For `O=C1NC(=S)S/C1=C\c1ccc2c(c1)CCO2`, the IC50 was 0.3 µM in data set [1]; over 10 µM in data set [2] (read-out: IC50); 5.6 µM in data set [10]; 0.1 µM in [9]; 0.5 µM in data set [5]; over 10 µM in data set [8] (read-out: IC50). The IC50 in data set [6] (read-out: IC50) turned out to be 1 µM; in [7] it was 0.1 µM.

On to `O=C1OCC/C1=C\c1ccc2c(c1)CCCO2`, for which the IC50 in data set [1] is 6.7 µM; in [2], “Not Active”; in data set [9] it was over 10 µM; in [5], 3.9 µM; in [8] (read-out: IC50), over 10 µM; in [6] (read-out: IC50), over 10 µM. The IC50 in data set [7] turned out to be 0.93 µM.

`COc1ccc(/C=C2\CC(C)OC2=O)cc1` (stereo not drawn): the IC50 in data set [1] is 10.5 µM; in [2], “Not Active”; in data set [9] it was over 10 µM; in data set [5], 4.37 µM; in data set [6], “Not Active”; in data set [7] it was 1.2 µM.

In the case of `O=C1OCC/C1=C\c1ccc2c(c1)CCO2`, the IC50 in data set [1] was 2.17 µM; in data set [2] it was “Not Active”; in [9], over 10 µM; in [5], over 10 µM; in data set [8] (read-out: IC50), over 10 µM; in data set [6] (read-out: IC50) it was 0.82 µM. Besides, in [7], the 50% inhibitory concentration (IC50) worked out at 0.96 µM. For the same molecule, in [13], the Stability result is given as “Stable”. For the same molecule, the half-life at 1 µM in data set [12] was over 2 h.

Regarding `COc1ccc(/C=C2\CCCOC2=O)cc1`, the concentration for half-maximal inhibition (IC50) was 5.8 µM in data set [1]; “Not Active” in data set [2]; over 10 µM in data set [9]; 7.52 µM in data set [5]; “Not Active” in [8]; over 10 µM in data set [6] (read-out: IC50). In addition, the IC50 in [7] turned out to be 1.1 µM.

In the case of `COc1ccc2c(c1)[nH]c1c(C)nccc12` [HARMINE], the IC50 in [10] amounted to 7.2 µM.

Turning to `COc1ccc([C@@H]2Sc3ccccc3N(CCN(C)C)C(=O)[C@@H]2OC(C)=O)cc1` [DILTIAZEM], the half-life at 1 µM in [12] is 2.08 h.
